Data set [1] can be described thus: folding enthalpy; higher = less favourable; fluorescence melt of hairpins on a sequencing array, two-state fit. The following applies: sodium 0.088 M. The gist of the method:
(§1)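 Melting temperature and folding enthalpy were obtained by bootstrapped two-state fitting. Fits used Cy3 fluorescence of library hairpins with annealed Cy3 and quencher oligos on a sequenced MiSeq flow cell, imaged in 50 mM Na-HEPES pH 8.0, 25 mM NaCl in 2.5 °C steps up to 60 °C and normalised to pre-quench Cy3 and control constructs. Four replicates were combined by inverse-variance weighting, and fitted temperatures were raised by 9.35 °C to match UV melts.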

Data set [2] is described as follows: melting temperature; fluorescence melt of hairpins on a sequencing array, two-state fit, raised by 9.35 °C to match UV melts. Particulars: sodium 0.088 M. The gist of the method: as §1

With GGAGGGCCGAAAGGCTCC (((..(((....)))))), the folding enthalpy in data set [1] is -9.45 kcal/mol. Further, the Tm in data set [2] was determined as 39.4 °C.

Turning to GGAGGGGAAACCCTCC ((((((....)))))), the folding enthalpy in data set [1] was -30.9 kcal/mol. Also, the Tm in data set [2] came to 62.8 °C.

Consider GGAGGTACGAAAGTATCC (((..(((....)))))), for which, in data set [1], the folding enthalpy is -13 kcal/mol. In data set [2], the Tm was 32.9 °C.

For GGAGGTTCGAAAGAATCC (((..(((....)))))), the folding enthalpy in data set [1] was -14.4 kcal/mol. For the same sequence, the Tm in data set [2] was 28.9 °C.

Take GGAGTAGGAAACCACTCC (((((.(....).))))): the folding enthalpy in data set [1] was -28.3 kcal/mol. Also, the Tm in data set [2] worked out at 42.6 °C.

Consider GGAGTAGGAAACTACCCC ((.((((....)))).)), for which the folding enthalpy in data set [1] was -24.4 kcal/mol. Besides, the Tm in data set [2] turned out to be 35.1 °C.

Turning to GGAGTCCCGAAAGGGTCC (((..(((....)))))), the folding enthalpy in data set [1] is -12.4 kcal/mol. Besides, in data set [2], the Tm was 34 °C.

As for GGAGTCGAAAGACACTCC ((((((....)))..))), in data set [1], the folding enthalpy is -16 kcal/mol. Also, the Tm in data set [2] stood at 37.5 °C.

As to GGAGTCGAAAGACCTCC ((((((....))).))), the folding enthalpy in data set [1] was -24.5 kcal/mol. For the same sequence, the Tm in data set [2] stood at 50 °C.

Regarding GGAGTCGAAAGACCTTCC ((((((....)))..))), in data set [1], the folding enthalpy was -22.5 kcal/mol. Also, the Tm in data set [2] is 40.6 °C.

For the sequence GGAGTCGAAAGACTATCC ((((((....)))..))), the folding enthalpy in data set [1] is -13.8 kcal/mol. Moreover, the Tm in data set [2] was determined as 32.9 °C.

Take GGAGTCGAAAGACTTCC ((((((....))).))): the folding enthalpy in data set [1] is -21.2 kcal/mol. Besides, the Tm in data set [2] is 48.7 °C.

For the sequence GGAGTCGAAAGACTTTCC ((((((....)))..))), the folding enthalpy in data set [1] is -11.1 kcal/mol. The Tm in data set [2] was 34 °C.

With GGAGTGAAAACTCC (((((....))))), the folding enthalpy in data set [1] was -27.2 kcal/mol. Further, the Tm in data set [2] is 54.8 °C.

Turning to GGAGTGCCGAAAGGCTCC (((..(((....)))))), the folding enthalpy in data set [1] is -12.2 kcal/mol. In data set [2], the Tm was determined as 41.9 °C.

On to GGAGTGCGAAAGCATCC (((.(((....)))))), for which the folding enthalpy in data set [1] is -17.1 kcal/mol. For the same sequence, the Tm in data set [2] worked out at 48.2 °C.

For the sequence GGAGTGCGAAAGCATTCC (((.(((....))).))), the folding enthalpy in data set [1] is -30.4 kcal/mol. Moreover, the Tm in data set [2] stood at 58.1 °C.

For GGAGTGGGAAACCGCTCC ((((.((....)).)))), the folding enthalpy in data set [1] is -44.3 kcal/mol. In addition, the Tm in data set [2] was found to be 57.8 °C.

As for GGAGTGGGAAACCGTTCC (((..((....))..))), the folding enthalpy in data set [1] is -17.8 kcal/mol. Also, in data set [2], the Tm was determined as 32.3 °C.

Consider GGAGTGGGAAACTACTCC (((((.(....).))))), for which, in data set [1], the folding enthalpy was -24.8 kcal/mol. Also, the Tm in data set [2] was 49.5 °C.

GGAGTTACGAAAGTATCC (((..(((....)))))): in data set [1], the folding enthalpy is -9.09 kcal/mol. For the same sequence, the Tm in data set [2] is 26.1 °C.

Turning to GGAGTTGGAAACAACTCC (((((((....))))))), the folding enthalpy in data set [1] was -45.3 kcal/mol. Further, in data set [2], the Tm was determined as 65.9 °C.

GGAGTTGGAAACAGCTTC (.((.((....)).)).): the folding enthalpy in data set [1] was -37 kcal/mol. In addition, the Tm in data set [2] came to 37.1 °C.

As to GGATAAGAAATTATCC ((((((....)))))), the folding enthalpy in data set [1] is -27.6 kcal/mol. In data set [2], the Tm is 42.1 °C.

In the case of GGATAAGGAAACTTATCC (((((((....))))))), the folding enthalpy in data set [1] is -37.6 kcal/mol. Further, in data set [2], the Tm was determined as 52.8 °C.

In the case of GGATACGAAAGTAAATCC ((((((....)))..))), the folding enthalpy in data set [1] was -19.4 kcal/mol. Moreover, in data set [2], the Tm stood at 35.8 °C.

On to GGATACGAAAGTAATTCC ((((((....)))..))), for which the folding enthalpy in data set [1] was -12 kcal/mol. Further, in data set [2], the Tm amounted to 27.7 °C.

Turning to GGATACGAAAGTAGGTCC ((((((....)))..))), the folding enthalpy in data set [1] was -8.27 kcal/mol. Also, in data set [2], the Tm amounted to 28.4 °C.

With GGATACGAAAGTATATCC ((((((....)))..))), the folding enthalpy in data set [1] was -18.3 kcal/mol. Besides, the Tm in data set [2] is 34.5 °C.

Turning to GGATACGGAAACGTATTC (.(((((....))))).), the folding enthalpy in data set [1] is -24.8 kcal/mol. Also, in data set [2], the Tm was found to be 45.2 °C.

(Values after the array DNA melting data of Ke et al. (doi:10.1101/2024.01.08.574731).)
